From ChEMBL document CHEMBL4334424, “The winding road of the uvaretin class of natural products: from total synthesis to bioactive agent discovery” (Medchemcomm, 2019)

Experiments:
HeLa = assay: Cytotoxicity against human HeLa cells assessed as reduction in cell viability incubated for 72 hrs by alamar blue assay; assay type: functional, cell-based
Procedure, shortened: (§1)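 Adherent cells were seeded at 1500 cells/well in 384-well plates and allowed 2–3 h to attach. Compounds in DMSO, diluted in media over 31.6 nM–200 μM, were tested in triplicate for 72 h continuous exposure at 37 °C, 5% CO2. Alamar Blue was added for the final 3 h and fluorescence read (ex 560/em 590 nm). IC50 was fitted from ≥3 independent experiments.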

REH [1] = assay: Cytotoxicity against human REH cells assessed as cell viability at 2.5 uM incubated for 72 hrs in presence of 10 uM 6TP by alamar blue assay (reference value: 10.8 %); assay type: functional
Procedure, shortened: (§2)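 Combination assay in 96-well plates with 100 μL final volume and 1% DMSO. Two test-compound concentrations were crossed with five 6TP concentrations, then cells were added (4000/well adherent, 7000/well suspension). Plates ran 72 h at 37 °C, 5% CO2, with Alamar Blue viability read-out and ≥3 independent experiments. Combination index was calculated by the Chou–Talalay method.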

MIA PaCa-2 [2] = assay: Cytotoxicity against human MIAPaCa2 cells assessed as cell viability at 5 uM incubated for 72 hrs in presence of 100 uM 6TP by alamar blue assay (reference value: 30.7 %); assay type: functional; procedure, shortened: as §2
REH [3] = assay: Cytotoxicity against human REH cells assessed as combinational index at 2.5 uM incubated for 72 hrs in presence of 50 uM 6TP by alamar blue assay; assay type: functional; procedure, shortened: as §2
REH [4] = assay: Cytotoxicity against human REH cells assessed as combinational index at 5 uM incubated for 72 hrs in presence of 200 uM 6TP by alamar blue assay; assay type: functional; procedure, shortened: as §2
MIA PaCa-2 [5] = assay: Cytotoxicity against human MIAPaCa2 cells assessed as combinational index at 5 uM incubated for 72 hrs in presence of 25 uM 6TP by alamar blue assay; assay type: functional; procedure, shortened: as §2
MIA PaCa-2 [6] = assay: Cytotoxicity against human MIAPaCa2 cells assessed as cell viability at 2.5 uM incubated for 72 hrs in presence of 50 uM 6TP by alamar blue assay (reference value: 13.8 %); assay type: functional; procedure, shortened: as §2
A549 = assay: Cytotoxicity against human A549 cells assessed as reduction in cell viability incubated for 72 hrs by alamar blue assay; assay type: functional, cell-based; settings: A549, 72 h; procedure, shortened: as §1
U-937 = assay: Cytotoxicity against human U937 cells assessed as reduction in cell viability incubated for 72 hrs by alamar blue assay; assay type: functional, cell-based; settings: U-937, 72 h
Procedure, shortened: (§3)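 Suspension cells (2200/well, 384-well) were added directly onto compound in media with no attachment period. Compounds spanned 31.6 nM–200 μM in triplicate, with 72 h exposure at 37 °C, 5% CO2. Alamar Blue was added for the last 3 h and fluorescence read (ex 560/em 590 nm). IC50 came from ≥3 independent experiments.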

MIA PaCa-2 [7] = assay: Cytotoxicity against human MIAPaCa2 cells assessed as combinational index at 5 uM incubated for 72 hrs in presence of 50 uM 6TP by alamar blue assay; assay type: functional; procedure, shortened: as §2
REH [8] = assay: Cytotoxicity against human REH cells assessed as combinational index at 2.5 uM incubated for 72 hrs in presence of 100 uM 6TP by alamar blue assay; assay type: functional; procedure, shortened: as §2
REH [9] = assay: Cytotoxicity against human REH cells assessed as cell viability at 2.5 uM incubated for 72 hrs in presence of 50 uM 6TP by alamar blue assay (reference value: 21.9 %); assay type: functional; procedure, shortened: as §2
MIA PaCa-2 [10] = assay: Cytotoxicity against human MIAPaCa2 cells assessed as combinational index at 5 uM incubated for 72 hrs in presence of 200 uM 6TP by alamar blue assay; assay type: functional; procedure, shortened: as §2
REH [11] = assay: Cytotoxicity against human REH cells assessed as cell viability at 5 uM incubated for 72 hrs in presence of 50 uM 6TP by alamar blue assay (reference value: 21.9 %); assay type: functional; procedure, shortened: as §2
REH [12] = assay: Cytotoxicity against human REH cells assessed as cell viability at 2.5 uM incubated for 72 hrs in presence of 25 uM 6TP by alamar blue assay (reference value: 12.2 %); assay type: functional; procedure, shortened: as §2
MIA PaCa-2 [13] = assay: Cytotoxicity against human MIAPaCa2 cells assessed as cell viability at 2.5 uM incubated for 72 hrs by alamar blue assay (reference value: 0 %); assay type: functional; settings: MIA PaCa-2, 72 h, read-out: Activity; procedure, shortened: as §2
MIA PaCa-2 [14] = assay: Cytotoxicity against human MIAPaCa2 cells assessed as combinational index at 2.5 uM incubated for 72 hrs in presence of 100 uM 6TP by alamar blue assay; assay type: functional; procedure, shortened: as §2
MIA PaCa-2 [15] = assay: Cytotoxicity against human MIAPaCa2 cells assessed as cell viability at 2.5 uM incubated for 72 hrs in presence of 100 uM 6TP by alamar blue assay (reference value: 30.7 %); assay type: functional; procedure, shortened: as §2
REH [16] = assay: Cytotoxicity against human REH cells assessed as cell viability at 2.5 uM incubated for 72 hrs in presence of 100 uM 6TP by alamar blue assay (reference value: 49.5 %); assay type: functional; procedure, shortened: as §2
MIA PaCa-2 [17] = assay: Cytotoxicity against human MIAPaCa2 cells assessed as cell viability at 5 uM incubated for 72 hrs in presence of 50 uM 6TP by alamar blue assay (reference value: 13.8 %); assay type: functional; procedure, shortened: as §2
MIA PaCa-2 [18] = assay: Cytotoxicity against human MIAPaCa2 cells assessed as cell viability at 2.5 uM incubated for 72 hrs in presence of 25 uM 6TP by alamar blue assay (reference value: 6.4 %); assay type: functional; procedure, shortened: as §2
MIA PaCa-2 [19] = assay: Cytotoxicity against human MIAPaCa2 cells assessed as cell viability at 5 uM incubated for 72 hrs in presence of 25 uM 6TP by alamar blue assay (reference value: 6.4 %); assay type: functional; procedure, shortened: as §2
MIA PaCa-2 [20] = assay: Cytotoxicity against human MIAPaCa2 cells assessed as cell viability at 5 uM incubated for 72 hrs in presence of 10 uM 6TP by alamar blue assay (reference value: 6.9 %); assay type: functional; procedure, shortened: as §2
MIA PaCa-2 [21] = assay: Cytotoxicity against human MIAPaCa2 cells assessed as combinational index at 2.5 uM incubated for 72 hrs in presence of 200 uM 6TP by alamar blue assay; assay type: functional; procedure, shortened: as §2
REH [22] = assay: Cytotoxicity against human REH cells assessed as combinational index at 5 uM incubated for 72 hrs in presence of 25 uM 6TP by alamar blue assay; assay type: functional; procedure, shortened: as §2
MIA PaCa-2 [23] = assay: Cytotoxicity against human MIAPaCa2 cells assessed as cell viability at 2.5 uM incubated for 72 hrs in presence of 10 uM 6TP by alamar blue assay (reference value: 6.9 %); assay type: functional; procedure, shortened: as §2
REH [24] = assay: Cytotoxicity against human REH cells assessed as cell viability at 2.5 uM incubated for 72 hrs by alamar blue assay (reference value: 0 %); assay type: functional; settings: read-out: Activity; procedure, shortened: as §2
REH [25] = assay: Cytotoxicity against human REH cells assessed as combinational index at 2.5 uM incubated for 72 hrs in presence of 200 uM 6TP by alamar blue assay; assay type: functional; procedure, shortened: as §2
REH [26] = assay: Cytotoxicity against human REH cells assessed as cell viability at 5 uM incubated for 72 hrs by alamar blue assay (reference value: 0 %); assay type: functional; settings: read-out: Activity; procedure, shortened: as §2
REH [27] = assay: Cytotoxicity against human REH cells assessed as reduction in cell viability incubated for 72 hrs by alamar blue assay; assay type: functional, cell-based; procedure, shortened: as §3
REH [28] = assay: Cytotoxicity against human REH cells assessed as combinational index at 5 uM incubated for 72 hrs in presence of 50 uM 6TP by alamar blue assay; assay type: functional; procedure, shortened: as §2
REH [29] = assay: Cytotoxicity against human REH cells assessed as cell viability at 5 uM incubated for 72 hrs in presence of 25 uM 6TP by alamar blue assay (reference value: 12.2 %); assay type: functional; procedure, shortened: as §2
MIA PaCa-2 [30] = assay: Cytotoxicity against human MIAPaCa2 cells assessed as cell viability at 5 uM incubated for 72 hrs by alamar blue assay (reference value: 0 %); assay type: functional; settings: MIA PaCa-2, 72 h, read-out: Activity; procedure, shortened: as §2
MIA PaCa-2 [31] = assay: Cytotoxicity against human MIAPaCa2 cells assessed as combinational index at 5 uM incubated for 72 hrs in presence of 100 uM 6TP by alamar blue assay; assay type: functional; procedure, shortened: as §2
REH [32] = assay: Cytotoxicity against human REH cells assessed as combinational index at 5 uM incubated for 72 hrs in presence of 100 uM 6TP by alamar blue assay; assay type: functional; procedure, shortened: as §2
REH [33] = assay: Cytotoxicity against human REH cells assessed as combinational index at 2.5 uM incubated for 72 hrs in presence of 25 uM 6TP by alamar blue assay; assay type: functional; procedure, shortened: as §2
MIA PaCa-2 [34] = assay: Cytotoxicity against human MIAPaCa2 cells assessed as combinational index at 2.5 uM incubated for 72 hrs in presence of 50 uM 6TP by alamar blue assay; assay type: functional; procedure, shortened: as §2
REH [35] = assay: Cytotoxicity against human REH cells assessed as cell viability at 5 uM incubated for 72 hrs in presence of 100 uM 6TP by alamar blue assay (reference value: 49.5 %); assay type: functional; procedure, shortened: as §2
HCT-116 = assay: Cytotoxicity against human HCT116 cells assessed as reduction in cell viability incubated for 72 hrs by alamar blue assay; assay type: functional, cell-based; settings: HCT-116, 72 h; procedure, shortened: as §1
REH [36] = assay: Cytotoxicity against human REH cells assessed as cell viability at 5 uM incubated for 72 hrs in presence of 10 uM 6TP by alamar blue assay (reference value: 10.8 %); assay type: functional; procedure, shortened: as §2
MIA PaCa-2 [37] = assay: Cytotoxicity against human MIAPaCa2 cells assessed as combinational index at 2.5 uM incubated for 72 hrs in presence of 25 uM 6TP by alamar blue assay; assay type: functional; procedure, shortened: as §2
MIA PaCa-2 [38] = assay: Cytotoxicity against human MIAPaCa2 cells assessed as reduction in cell viability incubated for 72 hrs by alamar blue assay; assay type: functional, cell-based; settings: MIA PaCa-2, 72 h; procedure, shortened: as §1

COCOc1cc(OC)c(C(=O)/C=C/c2ccccc2)c(OCOC)c1
IC50 (HeLa): 9.7 µM | Activity (REH [1]): 11.1% | Activity (MIA PaCa-2 [2]): 61.2% | CI (REH [3]): 1.36 | CI (REH [4]): 0.64 | CI (MIA PaCa-2 [5]): 0.55 | Activity (MIA PaCa-2 [6]): 25.1% | IC50 (A549): 4.2 µM | IC50 (U-937): 5.9 µM | CI (MIA PaCa-2 [7]): 0.51 | CI (REH [8]): 1.36 | Activity (REH [9]): 22.1% | CI (MIA PaCa-2 [10]): 0.19 | Activity (REH [11]): 26.1% | Activity (REH [12]): 13.5% | viability at 2.5 µM (MIA PaCa-2 [13]): 10.2% | CI (MIA PaCa-2 [14]): 0.72 | Activity (MIA PaCa-2 [15]): 49.1% | Activity (REH [16]): 51% | Activity (MIA PaCa-2 [17]): 40.8% | Activity (MIA PaCa-2 [18]): 18.6% | Activity (MIA PaCa-2 [19]): 30% | Activity (MIA PaCa-2 [20]): 25.4% | CI (MIA PaCa-2 [21]): 0.31 | CI (REH [22]): 0.67 | Activity (MIA PaCa-2 [23]): 16.5% | viability at 2.5 µM (REH [24]): 8.1% | CI (REH [25]): 0.63 | viability at 5 µM (REH [26]): 9% | IC50 (REH [27]): 9.2 µM | CI (REH [28]): 0.84 | Activity (REH [29]): 19.1% | viability at 5 µM (MIA PaCa-2 [30]): 16.2% | CI (MIA PaCa-2 [31]): 0.36 | CI (REH [32]): 1.06 | CI (REH [33]): 0.81 | CI (MIA PaCa-2 [34]): 0.79 | Activity (REH [35]): 51% | IC50 (HCT-116): > 20 µM | Activity (REH [36]): 12.7% | CI (MIA PaCa-2 [37]): 0.67 | IC50 (MIA PaCa-2 [38]): 2.2 µM
